# Experimental data taken from ChEMBL document CHEMBL5058577, “EUbOPEN Chemogenomics Library 2 (Multiplex)” (2022).
# Tested on: HEK-293T
# Test: Multiplex assay against HEK293T
# Assay type: toxicity, cell-based
# Conditions: human
# How it was run: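 Cells stained live at seeding with Hoechst33342, BioTracker Green Microtubule Cytoskeleton Dye, MitoTracker Red and Annexin V Alexa Fluor 680 were imaged on a CQ1 microscope at 37°C and 5% CO2 after compound addition. Their classification by CellPathfinder machine-learning gating ran from Hoechst high-intensity objects versus normal cells, to healthy, pyknosed or fragmented nuclei among normal cells, to mitotic or apoptotic among pyknosed cells. Tubulin, mitochondrial-mass and membrane-permeability phenotypes are per cents of healthy-nucleus cells.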
# [1] = 12 h, 1 µM, compound concentration 1 uM, replicate 1
# [2] = 12 h, 1 µM, compound concentration 1 uM, replicate 2
# [3] = 12 h, 10 µM, compound concentration 10 uM, replicate 1
# [4] = 12 h, 10 µM, compound concentration 10 uM, replicate 2
# [5] = 24 h, 1 µM, compound concentration 1 uM, replicate 1
# [6] = 24 h, 1 µM, compound concentration 1 uM, replicate 2
# [7] = 24 h, 10 µM, compound concentration 10 uM, replicate 1
# [8] = 24 h, 10 µM, compound concentration 10 uM, replicate 2
# [9] = 48 h, 1 µM, compound concentration 1 uM, replicate 1
# [10] = 48 h, 1 µM, compound concentration 1 uM, replicate 2
# [11] = 48 h, 10 µM, compound concentration 10 uM, replicate 1
# [12] = 48 h, 10 µM, compound concentration 10 uM, replicate 2
compound,measurement,setting,value
C[C@H]1[C@H]2CC[C@H]3[C@@H]4CC=C5C[C@@H](N(C)C)CC[C@]5(C)[C@H]4CC[C@]23CN1C [CONESSINE],Population Apoptotic (%),[1],35%
same,Population Fragmented Nuclei (%),[1],5%
same,Population Healthy Nuclei (%),[1],78%
same,Population Hoechst High Intensity Objects (%),[1],6%
same,Population Membrane Permeable-Phenotype (%),[1],0%
same,Population Mitochondria Different-Phenotype (%),[1],39%
same,Population Mitotic Cells (%),[1],65%
same,Population Normal (%),[1],93%
same,Population Pyknosed Nuclei (%),[1],16%
same,Population Tubulin-Different-Phenotype (%),[1],26%
same,Total Cell Count,[1],400
same,Population Apoptotic (%),[2],48%
same,Population Fragmented Nuclei (%),[2],4%
same,Population Healthy Nuclei (%),[2],85%
same,Population Hoechst High Intensity Objects (%),[2],8%
same,Population Mitochondria Different-Phenotype (%),[2],58%
same,Population Mitotic Cells (%),[2],51%
same,Population Normal (%),[2],91%
same,Population Pyknosed Nuclei (%),[2],10%
same,Population Tubulin-Different-Phenotype (%),[2],22%
same,Total Cell Count,[2],356
same,Population Apoptotic (%),[3],35%
same,Population Fragmented Nuclei (%),[3],6%
same,Population Healthy Nuclei (%),[3],77%
same,Population Hoechst High Intensity Objects (%),[3],6%
same,Population Membrane Permeable-Phenotype (%),[3],1%
same,Population Mitochondria Different-Phenotype (%),[3],56%
same,Population Mitotic Cells (%),[3],65%
same,Population Normal (%),[3],93%
same,Population Pyknosed Nuclei (%),[3],15%
same,Population Tubulin-Different-Phenotype (%),[3],38%
same,Total Cell Count,[3],419
same,Population Apoptotic (%),[4],59%
same,Population Fragmented Nuclei (%),[4],7%
same,Population Healthy Nuclei (%),[4],78%
same,Population Hoechst High Intensity Objects (%),[4],9%
same,Population Membrane Permeable-Phenotype (%),[4],0%
same,Population Mitochondria Different-Phenotype (%),[4],62%
same,Population Mitotic Cells (%),[4],40%
same,Population Normal (%),[4],90%
same,Population Pyknosed Nuclei (%),[4],14%
same,Population Tubulin-Different-Phenotype (%),[4],30%
same,Total Cell Count,[4],384
same,Population Apoptotic (%),[5],26%
same,Population Fragmented Nuclei (%),[5],9%
same,Population Healthy Nuclei (%),[5],80%
same,Population Hoechst High Intensity Objects (%),[5],5%
same,Population Membrane Permeable-Phenotype (%),[5],1%
same,Population Mitochondria Different-Phenotype (%),[5],22%
same,Population Mitotic Cells (%),[5],73%
same,Population Normal (%),[5],94%
same,Population Pyknosed Nuclei (%),[5],10%
same,Population Tubulin-Different-Phenotype (%),[5],17%
same,Total Cell Count,[5],514
same,Population Apoptotic (%),[6],25%
same,Population Fragmented Nuclei (%),[6],8%
same,Population Healthy Nuclei (%),[6],81%
same,Population Hoechst High Intensity Objects (%),[6],4%
same,Population Membrane Permeable-Phenotype (%),[6],0%
same,Population Mitochondria Different-Phenotype (%),[6],34%
same,Population Mitotic Cells (%),[6],75%
same,Population Normal (%),[6],95%
same,Population Tubulin-Different-Phenotype (%),[6],16%
same,Total Cell Count,[6],484
same,Population Apoptotic (%),[7],27%
same,Population Fragmented Nuclei (%),[7],9%
same,Population Healthy Nuclei (%),[7],79%
same,Population Hoechst High Intensity Objects (%),[7],6%
same,Population Membrane Permeable-Phenotype (%),[7],1%
same,Population Mitochondria Different-Phenotype (%),[7],38%
same,Population Mitotic Cells (%),[7],72%
same,Population Normal (%),[7],93%
same,Population Pyknosed Nuclei (%),[7],11%
same,Population Tubulin-Different-Phenotype (%),[7],28%
same,Total Cell Count,[7],572
same,Population Apoptotic (%),[8],47%
same,Population Healthy Nuclei (%),[8],82%
same,Population Hoechst High Intensity Objects (%),[8],9%
same,Population Membrane Permeable-Phenotype (%),[8],0%
same,Population Mitochondria Different-Phenotype (%),[8],43%
same,Population Mitotic Cells (%),[8],52%
same,Population Normal (%),[8],90%
same,Population Pyknosed Nuclei (%),[8],7%
same,Population Tubulin-Different-Phenotype (%),[8],24%
same,Total Cell Count,[8],474
same,Population Apoptotic (%),[9],30%
same,Population Fragmented Nuclei (%),[9],9%
same,Population Healthy Nuclei (%),[9],82%
same,Population Hoechst High Intensity Objects (%),[9],2%
same,Population Membrane Permeable-Phenotype (%),[9],1%
same,Population Mitochondria Different-Phenotype (%),[9],18%
same,Population Mitotic Cells (%),[9],69%
same,Population Normal (%),[9],97%
same,Population Pyknosed Nuclei (%),[9],7%
same,Population Tubulin-Different-Phenotype (%),[9],12%
same,Total Cell Count,[9],735
same,Population Apoptotic (%),[10],36%
same,Population Fragmented Nuclei (%),[10],10%
same,Population Healthy Nuclei (%),[10],83%
same,Population Hoechst High Intensity Objects (%),[10],4%
same,Population Mitochondria Different-Phenotype (%),[10],20%
same,Population Mitotic Cells (%),[10],63%
same,Population Normal (%),[10],95%
same,Population Pyknosed Nuclei (%),[10],5%
same,Population Tubulin-Different-Phenotype (%),[10],11%
same,Total Cell Count,[10],630
same,Population Apoptotic (%),[11],27%
same,Population Fragmented Nuclei (%),[11],14%
same,Population Healthy Nuclei (%),[11],78%
same,Population Hoechst High Intensity Objects (%),[11],4%
same,Population Membrane Permeable-Phenotype (%),[11],1%
same,Population Mitochondria Different-Phenotype (%),[11],23%
same,Population Mitotic Cells (%),[11],72%
same,Population Normal (%),[11],95%
same,Population Pyknosed Nuclei (%),[11],6%
same,Population Tubulin-Different-Phenotype (%),[11],15%
same,Total Cell Count,[11],767
same,Population Apoptotic (%),[12],36%
same,Population Fragmented Nuclei (%),[12],10%
same,Population Healthy Nuclei (%),[12],81%
same,Population Hoechst High Intensity Objects (%),[12],5%
same,Population Membrane Permeable-Phenotype (%),[12],0%
same,Population Mitochondria Different-Phenotype (%),[12],32%
same,Population Mitotic Cells (%),[12],63%
same,Population Normal (%),[12],94%
same,Population Pyknosed Nuclei (%),[12],7%
same,Population Tubulin-Different-Phenotype (%),[12],17%
same,Total Cell Count,[12],618
